Results from ChEMBL document CHEMBL5244226, “Cyathane Diterpenes from Cultures of the Bird's Nest Fungus Cyathus hookeri and Their Neurotrophic and Anti-neuroinflammatory Activities” (J Nat Prod, 2019).
Calls of active or inactive are those of the source. No cut-off for these calls is given here.

Tests used:
[1] = system: PC-12; assay: Neurotrophic activity in rat PC-12 cells assessed as induction of NGF-mediated neurite outgrowth at 10 uM measured after 48 hrs by microscopic analysis; type: functional, cell-based
How it was run: (§1)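 PC-12 cells (rat) grown in DMEM with 10% heat-inactivated horse serum and 5% FBS at 37 °C, 5% CO2. Plated 1 × 10^4/well on poly-L-lysine for 24 h, then 14 h in low-serum medium (2% HS, 1% FBS). Treated 48 h with compound (DMSO) plus NGF 20 ng/mL; NGF alone as positive control. Triplicate wells, 10 random phase-contrast fields per well, ≥100 cells per field. Neurite-bearing cells counted as percentage of total.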

[2] = system: BV-2; assay: Antineuroinflammatory activity in mouse BV-2 cells assessed as inhibition of LPS-induced NO production measured after 24 hrs by Griess reagent based assay; type: functional, cell-based; settings: BV-2, 24 h
How it was run: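 BV-2 murine microglia in DMEM with 10% heat-inactivated FBS, seeded 2 × 10^4/well and grown 24 h at 37 °C. Then co-treated 24 h with LPS (E. coli 0111:B4, 1 μg/mL) plus test agent in DMSO. Controls were DMSO+LPS and quercetin. Supernatant nitrite by Griess reaction, A540, against a sodium nitrite standard curve. IC50 is the concentration halving NO output.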

[3] = system: PC-12; assay: Cytotoxicity against rat PC-12 cells at 10 uM; type: toxicity, cell-based; settings: pc-12, 10 µM
[4] = system: PC-12; assay: Neurotrophic activity in rat PC-12 cells assessed as induction of NGF-mediated neurite outgrowth by measuring neurite bearing cells at 10 uM measured after 48 hrs by microscopic analysis (reference value: 15.7 +/- 0.1%); type: functional; how it was run: as §1
[5] = system: PC-12; assay: Neurotrophic activity in rat PC-12 cells assessed as induction of NGF-mediated neurite outgrowth by measuring neurite bearing cells at 5 uM measured after 48 hrs by microscopic analysis (reference value: 15.7 +/- 0.1%); type: functional; how it was run: as §1

Structure (SMILES)	Activity [1]	IC50 [2]	Activity [3]	Activity [4]	Activity [5]
CC(C)C1=C2[C@H]3C[C@H]4O[C@](O)([C@H](O)[C@@H]4C4O[C@@H](C)[C@@H](C)O4)[C@]3(C)CC[C@@]2(C)CC1 (some centres not stated)	Active	15.5 µM			
CC(C)C1=C2[C@H]3C[C@@H](O)C(CO)=C[C@H](O)[C@]3(C)CC[C@@]2(C)CC1	Active	22.1 µM			
CC(C)C1=C2[C@H]3CC=C(C=O)CC(=O)[C@]3(C)CC[C@@]2(C)CC1	Active	10.9 µM			
CO[C@H]1C[C@@H]2C3=C(C(C)C)CC[C@]3(C)CC[C@@]2(C)[C@@H](O)C=C1C=O		6.9 µM	Toxic		
CC(C)C1=C2[C@H]3C[C@H]4O[C@](O)(C=C4C(=O)O)[C@]3(C)CC[C@@]2(C)CC1	Active	> 50 µM			
CC(C)[C@]12CC[C@]3(C)CC[C@@]4(C)C(=O)C=C(CO)[C@H](O)C[C@@H]4[C@@]31O2	Active	> 50 µM			
CC(C)C1=C2[C@H]3C[C@H]4O[C@](O)([C@H](O)[C@@H]4CO)[C@]3(C)CC[C@@]2(C)CC1	Active	> 50 µM			
CC1=CC(=O)[C@]2(C)CC[C@@]3(C)CCC(C(C)C)=C3[C@H]2CC1	Active	27.8 µM			
CC(C)C1=C2[C@H]3C[C@H]4O[C@](O)(C=C4COC(=O)C(C)O)[C@]3(C)CC[C@@]2(C)CC1 (some centres not stated)	Active	27.3 µM		32%	28.1%
COC(OC)C1=C[C@H](O)[C@]2(C)CC[C@@]3(C)CCC(C(C)C)=C3[C@H]2C[C@H]1OC	Active	36.8 µM			
CO[C@H]1C(=O)[C@]2(C)CC[C@@]3(C)CCC(C(C)C)=C3[C@H]2CC=C1C=O	Active	19.7 µM			
CC1=C[C@H](O)[C@]2(C)CC[C@@]3(C)CCC(C(C)C)=C3[C@H]2CC1	Active	32.8 µM			
CO[C@@H]1C(C=O)=CC[C@@H]2C3=C(C(C)C)CC[C@]3(C)CC[C@@]2(C)[C@H]1O		9.1 µM	Toxic		
CC(C)C1=C2[C@H]3C[C@H]4O[C@](O)([C@H](O)[C@H]4CO)[C@]3(C)CC[C@@]2(C)CC1	Active	> 50 µM			
CC(C)C1=C2[C@H]3C[C@H]4O[C@](O)(C=C4C4O[C@@H](C)[C@@H](C)O4)[C@]3(C)CC[C@@]2(C)CC1 (some centres not stated)	Active	12 µM			
